Measured values taken from ChEMBL document CHEMBL1144702, “Synthesis and structure-activity relationship studies on tryprostatin A, an inhibitor of breast cancer resistance protein” (Bioorg Med Chem, 2008).
Active and inactive are the calls of the source. The calls are words filed in the database; no cut-off is given here.

Experiment: Cell cycle arrest in mouse tsFT210 cells assessed as accumulation at G1 phase at 100 uM after 18 hrs by flow cytometry
Format: functional, cell-based
Details: not given
In short: (§1)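 Synchronous-culture assay: tsFT210 cells seeded at 1x10^5 cells/mL, preincubated 1 h at 32 °C, then incubated with compound 18 h at 32 °C; morphology checked by microscopy; DNA content by flow cytometry after staining with 50 μg/mL propidium iodide, 0.1% sodium citrate, 0.2% NP-40; nuclei/chromosomes stained with Hoechst 33258 after KCl swelling and Carnoy fixation.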

| SMILES | Activity |
| --- | --- |
| CC(C)=CCc1[nH]c2cc(N=C=S)ccc2c1C[C@@H]1NC(=O)[C@@H]2CCCN2C1=O | Active |
| CC(C)=CCc1[nH]c2cc(N=[N+]=[N-])ccc2c1C[C@@H]1NC(=O)[C@@H]2CCCN2C1=O | Active |
| C=CCn1cc(C[C@@H]2NC(=O)[C@@H]3CCCN3C2=O)c2ccc(OC)cc21 | Active |
| COc1ccc2c(C[C@@H]3NC(=O)[C@H](C(C)C)NC3=O)c(CC=C(C)C)[nH]c2c1 | Active |
| C=CCc1[nH]c2cc(OC)ccc2c1C[C@@H]1NC(=O)[C@@H]2CCCN2C1=O | Active |
| COc1ccc2c(C[C@@H]3NC(=O)[C@@H]4CCCN4C3=O)cn(Cc3ccccc3)c2c1 | Active |

Experiment: Cell cycle arrest in mouse tsFT210 cells assessed as accumulation at G2/M phase at 100 uM after 18 hrs by flow cytometry
Format: functional, cell-based
Details: not given
In short: as §1

| SMILES | Activity |
| --- | --- |
| CC(C)=CCc1[nH]c2cc(N=C=S)ccc2c1C[C@@H]1NC(=O)[C@@H]2CCCN2C1=O | Active |
| CC(C)=CCc1[nH]c2cc(N=[N+]=[N-])ccc2c1C[C@@H]1NC(=O)[C@@H]2CCCN2C1=O | Active |
| COc1ccc2c(C[C@@H]3NC(=O)[C@H](C(C)C)NC3=O)c(CC=C(C)C)[nH]c2c1 | Active |
| C=CCc1[nH]c2cc(OC)ccc2c1C[C@@H]1NC(=O)[C@@H]2CCCN2C1=O | Active |

Experiment: Antiproliferative activity against mouse tsFT210 cells after 48 hrs by WST-8 assay
Format: functional, cell-based
Details: tsFT210, 48 h
In short: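 tsFT210 cells (temperature-sensitive cdc2 mutant from mouse mammary carcinoma FM3A), kept in RPMI 1640 with 10% fetal calf serum at 32 °C; exponentially growing cells exposed to compound at 32 °C for 48 h, then WST-8 added for 4 h at 37 °C; absorbance at 450 nm read to estimate cell number; IC50 reported.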

| SMILES | IC50 |
| --- | --- |
| CC(C)=CCc1[nH]c2cc(N=C=S)ccc2c1C[C@@H]1NC(=O)[C@@H]2CCCN2C1=O | 50 µM |
| CC(C)=CCc1[nH]c2cc(N=[N+]=[N-])ccc2c1C[C@@H]1NC(=O)[C@@H]2CCCN2C1=O | 60 µM |
| C=CCn1cc(C[C@@H]2NC(=O)[C@@H]3CCCN3C2=O)c2ccc(OC)cc21 | 62 µM |
| COc1ccc2c(C[C@@H]3NC(=O)[C@H](C(C)C)NC3=O)c(CC=C(C)C)[nH]c2c1 | 19 µM |
| C=CCc1[nH]c2cc(OC)ccc2c1C[C@@H]1NC(=O)[C@@H]2CCCN2C1=O | 60 µM |
| COc1ccc2c(C[C@@H]3NC(=O)[C@@H]4CCCN4C3=O)cn(Cc3ccccc3)c2c1 | 46 µM |
